Data as given in ChEMBL document CHEMBL3414571, “The discovery of macrocyclic XIAP antagonists from a DNA-programmed chemistry library, and their optimization to give lead compounds with in vivo antitumor activity” (J Med Chem, 2015).
Calls of active or inactive are those of the source. The rule behind the calls is not given here.

Legend:
MDA-MB-231 [1] = assay: Antiproliferative activity against human MDA-MB-231 cells assessed as inhibition of cell proliferation after 72 hrs by MTS assay; format: functional, cell-based; conditions: MDA-MB-231, 72 h
[2] = Mean residence time in Balb/C mouse at 0.2 mg/kg, iv administered as single dose by LC-MS/MS method; format: ADME, organism-based; parameters: dose 0.2 mg/kg, route intravenous; conditions: in vivo
How it was run: (§1)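 Mice received one intravenous dose, and parent compound levels in blood were monitored over time. Plasma pharmacokinetic parameters were derived from these concentration–time profiles.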

[3] = Inhibition of XIAP BIR2 (124 to 240 residues) C202A/C213G mutant (unknown origin) incubated for 60 mins by biotinylated SMAC peptide Alpha-screen assay; parameters: species or system Homo sapiens
[4] = Half life in Balb/C mouse at 0.2 mg/kg, iv administered as single dose by LC-MS/MS method; format: ADME, organism-based; parameters: dose 0.2 mg/kg, route intravenous; conditions: in vivo; how it was run: as §1
A549 = assay: Antiproliferative activity against human A549 cells assessed as inhibition of cell proliferation after 72 hrs by MTS assay; format: functional, cell-based; conditions: A549, 72 h
[5] = Antiproliferative activity against human A875 cells assessed as inhibition of cell proliferation after 72 hrs by MTS assay; format: functional, cell-based; conditions: A875, 72 h
Mus musculus [6] = assay: AUClast in Balb/C mouse at 0.2 mg/kg, iv administered as single dose by LC-MS/MS method; format: ADME, organism-based, Plasma; parameters: dose 0.2 mg/kg, route intravenous, time 0 - last; conditions: in vivo; how it was run: as §1
[7] = Volume of distribution at steady state in Balb/C mouse at 0.2 mg/kg, iv administered as single dose by LC-MS/MS method; format: ADME, organism-based; parameters: dose 0.2 mg/kg, route intravenous; conditions: in vivo, read-out: Vdss; how it was run: as §1
[8] = target: E3 ubiquitin-protein ligase XIAP (Homo sapiens, UniProt P98170); assay: Inhibition of XIAP BIR3 (241 to 356 residues) (unknown origin) incubated for 60 mins by fluoresceinated modified SMAC peptide based fluorescence polarization assay
Chain of E3 ubiquitin-protein ligase XIAP (P98170 whole entry, looked up, the tested form may be a part): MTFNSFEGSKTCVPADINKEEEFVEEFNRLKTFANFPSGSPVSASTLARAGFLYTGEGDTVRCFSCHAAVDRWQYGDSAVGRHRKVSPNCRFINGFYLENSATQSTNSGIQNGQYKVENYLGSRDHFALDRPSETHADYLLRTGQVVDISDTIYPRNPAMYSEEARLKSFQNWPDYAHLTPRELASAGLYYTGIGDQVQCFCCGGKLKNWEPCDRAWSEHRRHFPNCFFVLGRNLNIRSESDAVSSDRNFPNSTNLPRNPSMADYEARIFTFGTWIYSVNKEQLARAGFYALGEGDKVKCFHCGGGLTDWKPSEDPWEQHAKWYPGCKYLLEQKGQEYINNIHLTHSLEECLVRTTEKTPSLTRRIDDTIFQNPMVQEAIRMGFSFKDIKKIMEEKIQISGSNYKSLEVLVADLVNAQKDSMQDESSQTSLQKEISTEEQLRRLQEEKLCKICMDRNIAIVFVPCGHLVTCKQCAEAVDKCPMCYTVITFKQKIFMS

BIR2 domain of XIAP = BIR2 domain of XIAP (Homo sapiens, UniProt P98170, C202A/C213G); assay: Inhibition of XIAP BIR2-3 (124 to 356 residues) C202A/C213G mutant (unknown origin) in human THP1 cells using fluoresceinated caspase-3 substrate by caspase-3 rescue assay; format: cell-based, THP-1
Chain of BIR2 domain of XIAP (P98170 whole entry C202A/C213G, looked up, the tested form may be a part): as the sequence (P98170 whole entry, looked up, the tested form may be a part) above, with C202A, C213G counted along it

[9] = Mean residence time in Balb/C mouse at 1 mg/kg, iv administered as single dose by LC-MS/MS method; format: ADME, organism-based; parameters: dose 1 mg/kg, route intravenous; conditions: in vivo; how it was run: as §1
Mus musculus [10] = assay: Toxicity in human MDA-MB-231 cells xenografted athymic (nu+/nu+) Balb/C mouse assessed as mouse morbidity at 5 to 50 mg/kg, ip dosed every 3 days for total of 5 administrations; format: organism-based; parameters: dose 5-50 mg/kg, route intraperitoneal; conditions: in vivo, 72 h
How it was run: (§2)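 Nude mice carrying subcutaneous MDA-MB-231 tumors staged to 100−150 mm3 were dosed intraperitoneally q3d × 5. Morbidity and body weight loss were monitored throughout the dosing regimen.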

A875 = assay: Antitumor activity against human A875 cells xenografted in athymic (nu+/nu+) Balb/C mouse assessed as tumor growth inhibition at 50 mg/kg, ip dosed every 3 days for total of 5 administrations and measured on day 12 after last dose; format: functional, organism-based; parameters: dose 50 mg/kg
How it was run: (§3)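 Tumor fragments or cells were implanted subcutaneously in athymic nude mice. Once tumors were staged to 100−150 mm3, mice were dosed intraperitoneally every 3 days for 5 doses (q3d × 5).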

MDA-MB-231 [11] = assay: Antitumor activity against human MDA-MB-231 cells xenografted in athymic (nu+/nu+) Balb/C mouse assessed as tumor growth inhibition at 20 mg/kg, ip dosed every 3 days for total of 5 administrations; format: functional, organism-based; parameters: dose 20 mg/kg; how it was run: as §3
Mus musculus [12] = assay: AUClast in Balb/C mouse at 1 mg/kg, iv administered as single dose by LC-MS/MS method; format: ADME, organism-based, Plasma; parameters: time 0 - last, dose 1 mg/kg, route intravenous; conditions: in vivo; how it was run: as §1
MDA-MB-231 [13] = assay: Antitumor activity against human MDA-MB-231 cells xenografted in athymic (nu+/nu+) Balb/C mouse assessed as tumor growth inhibition at 50 mg/kg, ip dosed every 3 days for total of 5 administrations; format: functional; conditions: MDA-MB-231, ip, 72 h, route intraperitoneal, read-out: TGI; how it was run: as §3
MDA-MB-231 [14] = assay: Antitumor activity against human MDA-MB-231 cells xenografted in athymic (nu+/nu+) Balb/C mouse assessed as tumor growth inhibition at 5 mg/kg, ip dosed every 3 days for total of 5 administrations; format: functional, organism-based; parameters: dose 5 mg/kg; how it was run: as §3
[15] = Antitumor activity against human A875 cells xenografted in athymic (nu+/nu+) Balb/C mouse assessed as tumor growth inhibition at 50 mg/kg, ip dosed every 3 days for total of 5 administrations; format: functional; conditions: 72 h, route intraperitoneal, read-out: TGI; how it was run: as §3
[16] = Volume of distribution at steady state in Balb/C mouse at 1 mg/kg, iv administered as single dose by LC-MS/MS method; format: ADME, organism-based; parameters: dose 1 mg/kg, route intravenous; conditions: in vivo, read-out: Vdss; how it was run: as §1
[17] = Half life in Balb/C mouse at 1 mg/kg, iv administered as single dose by LC-MS/MS method; format: ADME, organism-based; parameters: dose 1 mg/kg, route intravenous; conditions: in vivo; how it was run: as §1
Mus musculus [18] = assay: Toxicity in human MDA-MB-231 cells xenografted athymic (nu+/nu+) Balb/C mouse assessed as weight loss at 5 to 50 mg/kg, ip dosed every 3 days for total of 5 administrations; format: organism-based; parameters: dose 5-50 mg/kg, route intraperitoneal; conditions: in vivo, 72 h; how it was run: as §2

SMILES | IC50 (MDA-MB-231 [1]) | IC50 [3] | IC50 (A549) | IC50 [8] | further results
CN[C@@H](C)C(=O)N[C@H](C(=O)N1C[C@@H]2C[C@H]1C(=O)N[C@@H](Cc1ccc3ccccc3c1)C(=O)N[C@H](C(=O)O)Cc1ccc(cc1)OCc1cn(nn1)[C@H]1C[C@@H](C(=O)N[C@@H](Cc3ccc4ccccc4c3)C(=O)N[C@H](C(=O)O)Cc3ccc(cc3)OCc3cn2nn3)N(C(=O)[C@@H](NC(=O)[C@H](C)NC)C2CCCCC2)C1)C1CCCCC1 | 0.014 µM | 0.74 µM | > 25 µM |  | MRT [2]: 2.5 h; half-life [4]: 1.9 h; IC50 [5]: 0.084 µM; AUClast (Mus musculus [6]): 0.457 µg·h/mL; Vd [7]: 0.7 L/kg
CN[C@@H](C)C(=O)N[C@H]1CCCCNC(=O)CCc2cn(nn2)CCCC[C@@H](C(=O)O)NC(=O)[C@H](Cc2ccccc2)NC(=O)[C@@H]2CCCN2C1=O |  | > 18.8 µM |  | 1.36 µM | 
CN[C@@H](C)C(=O)N[C@H](C(=O)N1C[C@@H]2C[C@H]1C(=O)N[C@@H](Cc1ccccc1)C(=O)N[C@H](C(=O)O)Cc1ccc(cc1)NC(=O)CCc1cn(nn1)[C@H]1C[C@@H](C(=O)N[C@@H](Cc3ccccc3)C(=O)N[C@H](C(=O)O)Cc3ccc(cc3)NC(=O)CCc3cn2nn3)N(C(=O)[C@@H](NC(=O)[C@H](C)NC)C(C)C)C1)C(C)C | 7.9 µM | 0.006 µM | > 25 µM | 0.047 µM | EC50 (BIR2 domain of XIAP): 0.07 µM
CN[C@@H](C)C(=O)N[C@H](C(=O)N1C[C@@H]2C[C@H]1C(=O)N[C@@H](Cc1ccc3ccccc3c1)C(=O)N[C@H](C(=O)O)Cc1ccc(cc1)OCc1cn(nn1)[C@H]1C[C@@H](C(=O)N[C@@H](Cc3ccc4ccccc4c3)C(=O)N[C@H](C(=O)O)Cc3ccc(cc3)OCc3cn2nn3)N(C(=O)[C@@H](NC(=O)[C@H](C)NC)C(C)(C)C)C1)C(C)(C)C | 0.026 µM | 0.097 µM | > 25 µM |  | MRT [9]: 0.79 h; Activity (Mus musculus [10]): Non-toxic; TGI (A875): Active; TGI (MDA-MB-231 [11]): inactive; AUClast (Mus musculus [12]): 1.55 µg·h/mL; inhibition in vivo at 50 mg/kg (MDA-MB-231 [13]): 78%; TGI (MDA-MB-231 [14]): inactive; IC50 [5]: 0.077 µM; inhibition in vivo at 50 mg/kg [15]: 148%; Vd [16]: 0.34 L/kg; half-life [17]: 0.85 h; Activity (Mus musculus [18]): Non-toxic
CN[C@@H](C)C(=O)N[C@H]1CCCCNC(=O)CCc2cn(nn2)CCOc2ccc(cc2)C[C@@H](C(=O)O)NC(=O)[C@H](Cc2ccccc2)NC(=O)[C@@H]2CCCN2C1=O |  | > 18.8 µM |  | 1.49 µM | 

The next lines start with results.

IC50 (MDA-MB-231 [1]) | IC50 [3] | IC50 (A549) | IC50 [8] | SMILES | further results
 | 7.99 µM |  | 2.88 µM | CN[C@@H](C)C(=O)N[C@H]1Cc2ccc(cc2)OCc2cn(nn2)CCOc2ccc(cc2)C[C@H](C(=O)O)NC(=O)[C@H](Cc2ccccc2)NC(=O)[C@@H]2CCCN2C1=O | 
 | > 18.8 µM |  | 1.32 µM | CN[C@@H](C)C(=O)N[C@H]1Cc2cn(nn2)CCOc2ccc(cc2)C[C@@H](C(=O)O)NC(=O)[C@H](Cc2ccccc2)NC(=O)[C@@H]2CCCN2C1=O | 
 | 0.827 µM |  | 0.214 µM | CN[C@@H](C)C(=O)N[C@H](C(=O)N1C[C@@H]2C[C@H]1C(=O)N[C@@H](Cc1ccc3ccccc3c1)C(=O)N[C@H](C(=O)O)Cc1ccc(cc1)OCc1cn2nn1)C(C)(C)C | 
 | 2.27 µM |  | 0.235 µM | CN[C@@H](C)C(=O)N[C@H](C(=O)N1C[C@@H]2C[C@H]1C(=O)N[C@@H](Cc1ccc3ccccc3c1)C(=O)N[C@H](C(=O)O)Cc1ccc(cc1)OCc1cn2nn1)C1CCCCC1 | 
